Activity calls are given as the source filed them.
Tests used:
Details in all cases: dose microM <=1
Peregrin (Homo sapiens) = target: T1, Peregrin (Homo sapiens) (UniProt P55201); test: Binding affinity to human BRPF1 assessed as dissociation constant up to 1 uM by BROMOscan assay
T1 sequence (whole entry): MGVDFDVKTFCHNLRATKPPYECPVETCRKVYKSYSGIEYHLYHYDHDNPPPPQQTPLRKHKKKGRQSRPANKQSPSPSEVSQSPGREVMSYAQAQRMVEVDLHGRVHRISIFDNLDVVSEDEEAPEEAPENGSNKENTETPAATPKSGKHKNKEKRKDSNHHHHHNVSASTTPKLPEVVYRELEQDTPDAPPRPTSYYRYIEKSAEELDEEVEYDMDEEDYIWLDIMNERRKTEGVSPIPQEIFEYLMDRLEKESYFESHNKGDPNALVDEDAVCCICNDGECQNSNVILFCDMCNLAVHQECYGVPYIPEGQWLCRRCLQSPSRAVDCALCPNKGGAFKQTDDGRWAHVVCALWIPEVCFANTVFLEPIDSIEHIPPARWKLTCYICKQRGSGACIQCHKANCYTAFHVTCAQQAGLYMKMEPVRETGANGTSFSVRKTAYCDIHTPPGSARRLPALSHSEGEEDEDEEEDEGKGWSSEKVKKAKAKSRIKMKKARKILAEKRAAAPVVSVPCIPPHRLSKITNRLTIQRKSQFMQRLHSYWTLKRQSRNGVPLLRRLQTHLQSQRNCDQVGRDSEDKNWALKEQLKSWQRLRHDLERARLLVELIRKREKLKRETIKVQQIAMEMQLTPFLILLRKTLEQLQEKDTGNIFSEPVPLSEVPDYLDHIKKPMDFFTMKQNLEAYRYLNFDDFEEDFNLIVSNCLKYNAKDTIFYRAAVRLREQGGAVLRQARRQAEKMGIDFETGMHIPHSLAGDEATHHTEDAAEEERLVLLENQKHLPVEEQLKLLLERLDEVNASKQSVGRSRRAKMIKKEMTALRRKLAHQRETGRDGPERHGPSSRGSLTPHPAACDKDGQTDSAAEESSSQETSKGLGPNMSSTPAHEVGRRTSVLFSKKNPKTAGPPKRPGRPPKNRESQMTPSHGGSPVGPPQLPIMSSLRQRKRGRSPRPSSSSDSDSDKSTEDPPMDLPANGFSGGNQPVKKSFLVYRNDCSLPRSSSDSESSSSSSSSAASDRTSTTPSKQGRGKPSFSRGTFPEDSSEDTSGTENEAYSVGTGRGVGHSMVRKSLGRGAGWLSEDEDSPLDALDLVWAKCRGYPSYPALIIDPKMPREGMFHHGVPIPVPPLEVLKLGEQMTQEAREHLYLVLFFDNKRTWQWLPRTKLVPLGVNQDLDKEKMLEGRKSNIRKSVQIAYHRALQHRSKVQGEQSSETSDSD
Outline: (§1)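 BROMOscan competition binding panel of 12 phylogenetically diverse bromodomains, including the CREBBP and EP300 bromodomains.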

[1] = target: Bromodomain-containing protein 2 (Homo sapiens) (UniProt P25440); test: Binding affinity to human BRD2 bromodomain 1 assessed as dissociation constant up to 1 uM by BROMOscan assay; outline: as §1
Bromodomain-containing protein 2 (Homo sapiens), sequence (P25440 whole entry, looked up): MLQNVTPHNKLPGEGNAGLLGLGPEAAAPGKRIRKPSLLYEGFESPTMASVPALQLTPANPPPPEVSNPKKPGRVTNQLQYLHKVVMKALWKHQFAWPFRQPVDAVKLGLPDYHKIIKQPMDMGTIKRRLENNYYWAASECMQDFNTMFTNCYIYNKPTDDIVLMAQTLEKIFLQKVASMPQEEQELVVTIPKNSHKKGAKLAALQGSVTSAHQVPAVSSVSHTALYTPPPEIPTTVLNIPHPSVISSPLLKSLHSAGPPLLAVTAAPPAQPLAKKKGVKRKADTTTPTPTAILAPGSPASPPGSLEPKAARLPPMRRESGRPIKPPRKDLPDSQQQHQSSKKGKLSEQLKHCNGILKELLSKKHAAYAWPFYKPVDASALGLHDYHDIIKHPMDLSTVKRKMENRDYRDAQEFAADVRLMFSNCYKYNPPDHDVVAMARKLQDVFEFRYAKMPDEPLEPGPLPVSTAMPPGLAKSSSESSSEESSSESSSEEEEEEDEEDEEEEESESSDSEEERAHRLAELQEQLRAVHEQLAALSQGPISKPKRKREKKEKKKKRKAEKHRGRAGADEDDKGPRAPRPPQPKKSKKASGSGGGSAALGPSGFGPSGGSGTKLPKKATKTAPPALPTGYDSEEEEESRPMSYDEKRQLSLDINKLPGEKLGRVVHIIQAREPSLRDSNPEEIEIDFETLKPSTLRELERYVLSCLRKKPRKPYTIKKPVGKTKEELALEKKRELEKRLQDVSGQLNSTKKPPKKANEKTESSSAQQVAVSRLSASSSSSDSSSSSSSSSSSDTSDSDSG

[2] = target: SWI/SNF-related matrix-associated actin-dependent regulator of chromatin subfamily A member 4 (Homo sapiens) (UniProt P51532); test: Binding affinity to human SMARCA4 assessed as dissociation constant up to 1 uM by BROMOscan assay; outline: as §1
SWI/SNF-related matrix-associated actin-dependent regulator of chromatin subfamily A member 4 (Homo sapiens), sequence (P51532 whole entry, the tested form may be a part): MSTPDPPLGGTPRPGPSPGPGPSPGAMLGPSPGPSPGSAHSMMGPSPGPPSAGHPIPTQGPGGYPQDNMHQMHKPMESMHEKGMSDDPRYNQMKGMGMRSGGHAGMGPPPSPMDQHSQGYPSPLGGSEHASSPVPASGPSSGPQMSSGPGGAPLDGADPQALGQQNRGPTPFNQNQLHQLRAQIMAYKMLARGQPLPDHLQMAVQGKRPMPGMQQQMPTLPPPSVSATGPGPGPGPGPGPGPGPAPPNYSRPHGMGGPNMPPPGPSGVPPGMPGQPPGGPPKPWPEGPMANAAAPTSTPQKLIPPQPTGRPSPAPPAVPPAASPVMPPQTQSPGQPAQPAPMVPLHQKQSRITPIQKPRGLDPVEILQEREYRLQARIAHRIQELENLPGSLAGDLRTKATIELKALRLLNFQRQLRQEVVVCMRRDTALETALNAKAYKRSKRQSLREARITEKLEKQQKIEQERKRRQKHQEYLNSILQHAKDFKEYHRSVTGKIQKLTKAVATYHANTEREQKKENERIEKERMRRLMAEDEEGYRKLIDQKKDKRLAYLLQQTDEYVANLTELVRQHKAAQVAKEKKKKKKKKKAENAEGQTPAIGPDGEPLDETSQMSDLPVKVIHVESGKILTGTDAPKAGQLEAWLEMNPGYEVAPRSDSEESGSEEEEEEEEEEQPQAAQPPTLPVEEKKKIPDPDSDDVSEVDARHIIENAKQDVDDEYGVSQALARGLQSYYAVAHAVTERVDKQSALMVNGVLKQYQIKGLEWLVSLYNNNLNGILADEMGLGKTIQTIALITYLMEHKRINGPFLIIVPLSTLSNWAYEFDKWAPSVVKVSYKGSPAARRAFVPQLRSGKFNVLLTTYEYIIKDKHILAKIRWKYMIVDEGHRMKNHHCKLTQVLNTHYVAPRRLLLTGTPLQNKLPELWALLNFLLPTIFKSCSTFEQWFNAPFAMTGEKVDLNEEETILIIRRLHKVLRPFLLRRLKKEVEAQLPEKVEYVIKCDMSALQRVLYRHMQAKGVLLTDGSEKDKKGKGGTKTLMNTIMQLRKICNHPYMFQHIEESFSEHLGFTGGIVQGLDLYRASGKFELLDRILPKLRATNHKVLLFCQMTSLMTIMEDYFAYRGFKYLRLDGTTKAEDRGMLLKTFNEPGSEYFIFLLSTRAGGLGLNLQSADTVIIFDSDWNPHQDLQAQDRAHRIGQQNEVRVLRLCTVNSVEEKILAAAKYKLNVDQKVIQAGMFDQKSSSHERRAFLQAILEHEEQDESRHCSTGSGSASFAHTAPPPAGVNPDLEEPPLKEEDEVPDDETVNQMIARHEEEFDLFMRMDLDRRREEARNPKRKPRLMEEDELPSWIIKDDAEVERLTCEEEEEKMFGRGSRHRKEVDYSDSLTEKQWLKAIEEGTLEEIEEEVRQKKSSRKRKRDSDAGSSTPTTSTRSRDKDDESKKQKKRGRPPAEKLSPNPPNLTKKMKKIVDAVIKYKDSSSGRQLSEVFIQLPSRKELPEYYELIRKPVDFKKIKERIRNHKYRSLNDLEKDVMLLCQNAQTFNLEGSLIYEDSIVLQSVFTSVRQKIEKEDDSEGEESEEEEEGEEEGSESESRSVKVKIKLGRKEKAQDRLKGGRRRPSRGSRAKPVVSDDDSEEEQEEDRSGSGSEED

[3] = target: T2, ATPase family AAA domain-containing protein 2B (Homo sapiens) (UniProt Q9ULI0); test: Binding affinity to human ATAD2B assessed as dissociation constant up to 1 uM by BROMOscan assay; outline: as §1
T2 sequence (whole entry): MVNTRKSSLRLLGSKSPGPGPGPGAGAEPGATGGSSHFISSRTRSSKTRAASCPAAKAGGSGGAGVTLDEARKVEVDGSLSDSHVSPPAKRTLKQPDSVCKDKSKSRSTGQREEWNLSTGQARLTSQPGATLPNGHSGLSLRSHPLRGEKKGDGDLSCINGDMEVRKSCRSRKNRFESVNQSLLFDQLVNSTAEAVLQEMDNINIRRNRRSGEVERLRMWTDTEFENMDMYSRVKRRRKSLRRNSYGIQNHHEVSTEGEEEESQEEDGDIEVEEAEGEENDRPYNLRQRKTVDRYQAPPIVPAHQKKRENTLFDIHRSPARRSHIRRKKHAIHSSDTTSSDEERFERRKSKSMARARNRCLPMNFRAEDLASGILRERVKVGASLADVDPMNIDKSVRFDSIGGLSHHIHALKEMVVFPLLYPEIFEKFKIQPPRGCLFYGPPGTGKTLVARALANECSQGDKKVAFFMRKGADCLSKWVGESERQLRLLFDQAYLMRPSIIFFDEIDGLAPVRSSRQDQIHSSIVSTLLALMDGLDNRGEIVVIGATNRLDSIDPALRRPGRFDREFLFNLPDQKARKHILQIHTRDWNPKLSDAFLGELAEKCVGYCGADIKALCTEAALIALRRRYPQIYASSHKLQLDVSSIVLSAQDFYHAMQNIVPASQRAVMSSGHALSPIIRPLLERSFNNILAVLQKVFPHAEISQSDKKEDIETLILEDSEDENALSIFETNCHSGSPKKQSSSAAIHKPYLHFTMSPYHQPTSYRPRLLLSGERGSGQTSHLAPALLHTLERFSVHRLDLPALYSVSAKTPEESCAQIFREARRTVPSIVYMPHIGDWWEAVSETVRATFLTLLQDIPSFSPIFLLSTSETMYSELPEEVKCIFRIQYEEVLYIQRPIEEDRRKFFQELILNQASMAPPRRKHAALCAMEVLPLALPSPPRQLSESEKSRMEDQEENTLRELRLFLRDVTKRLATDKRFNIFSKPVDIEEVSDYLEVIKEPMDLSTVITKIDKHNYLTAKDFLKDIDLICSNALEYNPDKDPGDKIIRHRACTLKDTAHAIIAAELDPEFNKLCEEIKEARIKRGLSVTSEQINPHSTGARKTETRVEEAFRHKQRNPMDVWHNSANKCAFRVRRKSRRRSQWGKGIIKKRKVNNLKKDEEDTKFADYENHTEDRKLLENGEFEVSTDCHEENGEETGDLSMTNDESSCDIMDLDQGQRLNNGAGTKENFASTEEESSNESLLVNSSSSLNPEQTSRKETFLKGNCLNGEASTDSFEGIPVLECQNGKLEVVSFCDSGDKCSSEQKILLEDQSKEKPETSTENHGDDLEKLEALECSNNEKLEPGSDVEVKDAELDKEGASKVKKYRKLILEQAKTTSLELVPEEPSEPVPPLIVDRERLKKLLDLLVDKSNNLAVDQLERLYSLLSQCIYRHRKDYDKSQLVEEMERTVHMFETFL

Measured: Activity

COc1ccc2c(c1)N(CCC/C=C/c1cccc3c1N[C@H](C)CC(=O)N3)CCC2
inactive: all assays above

COc1ccc2c(c1)N(CCC/C=C/c1cccc3c1N[C@@H](C)CC(=O)N3)CCC2
inactive: all assays above

Source: ChEMBL document CHEMBL5029150, “Controlling Intramolecular Interactions in the Design of Selective, High-Affinity Ligands for the CREBBP Bromodomain” (J Med Chem, 2021)
